Assay results collected from several papers.
Compare with care: the assays were run in different laboratories.
Cell line: L02
Effect on: cell growth or viability

| Structure (SMILES) | method | time | IC50 |
| --- | --- | --- | --- |
| Oc1c(I)cc(I)c2cccnc12 | MTT | 48 h | 71 µM |
| COc1ccc(NC(=O)Nc2ccc(OCc3nccc(OC)c3OC)cc2)cc1 | MTT | 72 h | > 100 µM |
| COc1ccnc(-c2cc(OC)ccn2)c1 | MTT | 48 h | > 50 µM |
| Cc1cc(Oc2ccc(NC(=O)c3sc(-c4ccccn4)nc3C)cc2)c2nncn2n1 | MTT |  | > 50 µM |
| COCCCOc1ccnc(COc2ccc(NC(=O)Nc3ccc(Cl)cc3)cc2)c1C | MTT | 72 h | > 100 µM |
| Cc1cc(Oc2ccc(NC(=O)c3sc(-c4ccncc4)nc3C)cc2)n2ncnc2n1 | MTT |  | > 50 µM |
| COc1cc(C2Oc3cc([C@H]4Oc5cc(O)cc(O)c5C(=O)[C@@H]4O)ccc3OC2CO)ccc1O (stereo partly shown) | CCK-8 | 72 h | > 300 µM |
| Cc1c(OCC(F)(F)F)ccnc1COc1ccc(NC(=O)Nc2ccc(Cl)c(C(F)(F)F)c2)cc1 | MTT | 72 h | > 100 µM |
| Cc1cc(Oc2ccc(NC(=O)c3cc(-c4cccs4)no3)cc2F)c2nncn2n1 | MTT |  | > 50 µM |
| Oc1c(Br)cc(Br)c2cccnc12 | MTT | 48 h | > 100 µM |
